Results: ChEMBL document CHEMBL1212705, “Gene expression signatures and small-molecule compounds link a protein kinase to Plasmodium falciparum motility” (Nat Chem Biol, 2008)
Calls of active or inactive are those of the source. The rule behind the calls is not given here.

Columns and labels:
[1] = Cytotoxicity against human Hep2 cells after 72 hrs by Cell Titer Glo assay; type: cell-based, HEp-2; conditions: read-out: ED50
Summary of the method: (§1)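 Cells seeded at 250 per well in DMEM with 5% fetal bovine serum. Compound added the next day, followed by 72 h culture to match the parasite proliferation assay. Viability read by Cell Titer Glo luminescence.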

[2] = tested on: Plasmodium falciparum; test: Binding affinity to Plasmodium falciparum PFI0235w at 2.5 mM by LC/MS/MS analysis
Summary of the method: (§2)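 P. falciparum parasite lysate was incubated with agarose-immobilized inhibitor and washed extensively. Retained proteins were eluted with urea, resolved by SDS-PAGE and identified by LC/MS/MS. In a competition arm, free inhibitor (2.5 mM) was added to the lysate before incubation with the beads under identical conditions.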

[3] = tested on: Plasmodium falciparum; test: Upregulation of proteasome gene expression in Plasmodium falciparum at 460 nM after 48 hrs by microarray analysis; type: functional, organism-based
Summary of the method: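 P. falciparum 3D7 was grown in human O+ erythrocytes. Heterogeneous, unsynchronized parasites were incubated with 460 nM compound for 24 or 48 h, then compared with untreated parasites on a full-genome microarray. Transcript changes were called by a statistical test.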

[4] = tested on: Plasmodium falciparum; test: Binding affinity to Plasmodium falciparum PF14_0186 at 2.5 mM by LC/MS/MS analysis; summary of the method: as §2
[5] = tested on: Plasmodium falciparum; test: Antiplasmodial activity against chloroquine-resistant Plasmodium falciparum W2 after 72 hrs by SYBR green assay; type: functional, organism-based; conditions: W2, 72 h
Summary of the method: (§3)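 Parasites grown in human O+ erythrocytes in RPMI with human serum and albumax. For the assay, serially diluted compounds were added to screening medium (RPMI, 4.16 mg/ml albumax) at 2.5% hematocrit and 0.3% parasitemia, then incubated 72 h in 93% N2/4% CO2/3% O2. DMSO served as baseline and uninfected erythrocytes as background. SYBR Green fluorescence was read at 520 nm to give EC50.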

[6] = tested on: Plasmodium falciparum; test: Binding affinity to Plasmodium falciparum PF14_0359 at 2.5 mM by LC/MS/MS analysis; summary of the method: as §2
[7] = Cmax in BALB/c mouse at 20 mg/kg single oral dose after 24 hrs by LC/MS/MS analysis; conditions: in vivo
[8] = tested on: Plasmodium falciparum; test: Binding affinity to Plasmodium falciparum PFE1155c at 2.5 mM by LC/MS/MS analysis; summary of the method: as §2
[9] = tested on: Plasmodium falciparum; test: Binding affinity to Plasmodium falciparum PF11_0037 at 2.5 mM by LC/MS/MS analysis; summary of the method: as §2
[10] = tested on: Toxoplasma gondii; test: Antimicrobial activity against Toxoplasma gondii […] infected in african green monkey BSC1 cells assessed as parasite invasion at 25 uM after 48 hrs by microscopy relative to control; type: functional, BSC-1
[11] = tested on: Plasmodium falciparum; test: Antimicrobial activity against Plasmodium falciparum schizonts infected in human erythrocytes assessed as minimal effect on parasite cell cycle at 450 nM treated 24 hrs after release of ring stage by microscopy
[12] = tested on: Plasmodium falciparum; test: Binding affinity to Plasmodium falciparum PFI0875w at 2.5 mM by LC/MS/MS analysis; summary of the method: as §2
[13] = tested on: Plasmodium falciparum; test: Binding affinity to Plasmodium falciparum PFL0185c at 2.5 mM by LC/MS/MS analysis; summary of the method: as §2
[14] = tested on: Plasmodium falciparum; test: Binding affinity to Plasmodium falciparum PF13_0238 at 2.5 mM by LC/MS/MS analysis; summary of the method: as §2
[15] = Cytotoxicity against human HuH7 cells after 72 hrs by Cell Titer Glo assay; type: cell-based, Huh-7; conditions: read-out: ED50; summary of the method: as §1
[16] = tested on: Plasmodium falciparum; test: Binding affinity to Plasmodium falciparum PF14_0096 at 2.5 mM by LC/MS/MS analysis; summary of the method: as §2
[17] = Cytotoxicity against CHO cells after 72 hrs by Cell Titer Glo assay; type: cell-based, Cricetulus griseus; conditions: chinese hamster, read-out: ED50
Summary of the method: (§4)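 Cells were seeded at 250 per well in DMEM with 5% FBS in 1,536-well plates, and compound was added the next day. Culture ran 72 h, matching the parasite proliferation assay. Viability was read by Cell Titer Glo luminescence, and EC50 was derived.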

[18] = tested on: Toxoplasma gondii; test: Antimicrobial activity against Toxoplasma gondii […] infected in african green monkey BSC1 cells assessed as parasite invasion at 12.5 uM after 48 hrs by microscopy relative to control; type: functional, BSC-1
[19] = tested on: Toxoplasma gondii; test: Antimicrobial activity against Toxoplasma gondii […] infected in african green monkey BSC1 cells assessed as parasite invasion at 6.25 uM after 48 hrs by microscopy relative to control; type: functional, BSC-1
[20] = tested on: Plasmodium falciparum; test: Binding affinity to Plasmodium falciparum PF08_0003 at 2.5 mM by LC/MS/MS analysis; summary of the method: as §2
[21] = tested on: Plasmodium falciparum; test: Binding affinity to Plasmodium falciparum PF14_0439 at 2.5 mM by LC/MS/MS analysis; summary of the method: as §2
[22] = Cytotoxicity against human HeLa cells after 72 hrs by Cell Titer Glo assay; type: cell-based; conditions: read-out: ED50; summary of the method: as §4
[23] = tested on: Plasmodium falciparum; test: Binding affinity to Plasmodium falciparum PF13_0304 at 2.5 mM by LC/MS/MS analysis; summary of the method: as §2
[24] = tested on: Plasmodium falciparum; test: Antiplasmodial activity against multidrug-resistant Plasmodium falciparum Dd2 after 72 hrs by SYBR green assay; type: functional, organism-based; conditions: Dd2, 72 h; summary of the method: as §3
[25] = tested on: Plasmodium falciparum; test: Antimicrobial activity against Plasmodium falciparum schizonts infected in human erythrocytes assessed as minimal effect on parasite cell cycle at 450 nM treated 12 hrs after release of ring stage by microscopy

## N[C@H]1CC[C@H](Nc2nc(Nc3ccc(C(=O)N4CCCCC4)cc3)c3ncn(-c4cccc(F)c4)c3n2)CC1 [PURFALCAMINE]
[1]
  CC50 at 72 h: 7.24 µM
[2]
  Activity: inactive
[3]
  Activity: Active
[4]
  Activity: inactive
[5]
  EC50: 0.179 µM
[6]
  Activity: inactive
[7]
  Cmax: 2600 nM
[8]
  Activity: inactive
[9]
  Activity: inactive
[10]
  Activity: <=20%
[11]
  Activity: Active
[12]
  Activity: inactive
[13]
  Activity: inactive
[14]
  Activity: inactive
[15]
  CC50 at 72 h: 5.48 µM
[16]
  Activity: inactive
[17]
  CC50 at 72 h: 12.3 µM
[18]
  Activity: 20%
[19]
  Activity: 20%
[20]
  Activity: inactive
[21]
  Activity: inactive
[22]
  CC50 at 72 h: 7.03 µM
[23]
  Activity: inactive
[24]
  EC50: 0.259 µM
[25]
  Activity: Active
